Laboratory results reported in ChEMBL document CHEMBL1817631, “Synthesis and characterization of tritylthioethanamine derivatives with potent KSP inhibitory activity” (Bioorg Med Chem, 2011).
Calls of active or inactive are those of the source. The rule behind the calls is not given here.

What was measured:
[1] = molecular target: T1, Kinesin-like protein Klp61F (Drosophila melanogaster) (UniProt P46863); test: Inhibition of Drosophila melanogaster Klp61F in S2 cells at 100 uM up to 7 hrs by immunofluorescence analysis; type: cell-based
T1 sequence (whole entry): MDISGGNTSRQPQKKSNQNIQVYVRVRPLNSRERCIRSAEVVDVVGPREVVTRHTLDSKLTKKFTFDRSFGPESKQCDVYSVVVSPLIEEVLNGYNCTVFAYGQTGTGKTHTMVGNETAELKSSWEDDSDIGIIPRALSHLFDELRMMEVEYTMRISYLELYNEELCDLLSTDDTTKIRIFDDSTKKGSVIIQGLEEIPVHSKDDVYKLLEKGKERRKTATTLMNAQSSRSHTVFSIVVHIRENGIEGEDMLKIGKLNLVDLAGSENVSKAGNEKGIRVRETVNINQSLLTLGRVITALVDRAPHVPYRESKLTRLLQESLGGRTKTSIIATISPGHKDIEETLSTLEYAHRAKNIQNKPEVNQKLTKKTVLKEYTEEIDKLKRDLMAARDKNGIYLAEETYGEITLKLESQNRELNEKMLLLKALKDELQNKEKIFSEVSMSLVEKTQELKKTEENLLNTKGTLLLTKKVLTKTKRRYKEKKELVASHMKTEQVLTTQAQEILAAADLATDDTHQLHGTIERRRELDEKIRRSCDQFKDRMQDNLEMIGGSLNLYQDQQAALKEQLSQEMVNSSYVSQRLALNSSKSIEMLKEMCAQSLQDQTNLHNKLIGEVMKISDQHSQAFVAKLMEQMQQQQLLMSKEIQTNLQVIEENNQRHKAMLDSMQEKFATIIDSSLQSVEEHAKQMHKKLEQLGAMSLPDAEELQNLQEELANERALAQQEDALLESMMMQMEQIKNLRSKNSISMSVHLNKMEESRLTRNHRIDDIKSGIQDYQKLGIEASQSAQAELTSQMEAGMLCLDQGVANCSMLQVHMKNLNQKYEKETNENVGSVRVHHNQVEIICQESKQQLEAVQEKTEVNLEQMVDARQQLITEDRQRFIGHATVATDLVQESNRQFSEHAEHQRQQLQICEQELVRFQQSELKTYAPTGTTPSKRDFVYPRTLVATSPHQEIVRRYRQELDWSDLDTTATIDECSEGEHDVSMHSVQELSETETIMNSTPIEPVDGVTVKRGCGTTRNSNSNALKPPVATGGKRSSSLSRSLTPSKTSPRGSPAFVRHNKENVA
In short: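 Drosophila S2 cells were exposed to compound over a three-log concentration range up to 100 μM, with treatments extending up to 7 h. Bipolar spindle formation was scored by immunofluorescence.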

[2] = test system: HL-60(TB); test: Growth inhibition of human HL-60(TB) cells; type: functional
[3] = Growth inhibition of human […] cells; type: functional
[4] = test system: NCI-H322M; test: Growth inhibition of human NCI-H322M cells; type: functional
[5] = test system: HCC 2998; test: Growth inhibition of human HCC2998 cells; type: functional
[6] = test system: HCT-15; test: Growth inhibition of human HCT15 cells; type: functional
[7] = test system: HT-29; test: Growth inhibition of human HT-29 cells; type: functional
[8] = test system: SW-620; test: Growth inhibition of human SW620 cells; type: functional
[9] = test system: SF-539; test: Growth inhibition of human SF539 cells; type: functional
[10] = test system: SNB-19; test: Growth inhibition of human SNB19 cells; type: functional
[11] = test system: SNB-75; test: Growth inhibition of human SNB75 cells; type: functional
[12] = test system: LOX IMVI; test: Growth inhibition of human LOXIMVI cells; type: functional
[13] = test system: M14; test: Growth inhibition of human M14 cells; type: functional
[14] = test system: SK-MEL-28; test: Growth inhibition of human SK-MEL-28 cells; type: functional
[15] = test system: SK-MEL-5; test: Growth inhibition of human SK-MEL-5 cells; type: functional
[16] = test system: UACC-62; test: Growth inhibition of human UACC62 cells; type: functional
[17] = test system: OVCAR-5; test: Growth inhibition of human OVCAR5 cells; type: functional
[18] = test system: ACHN; test: Growth inhibition of human ACHN cells; type: functional
[19] = test system: SN12C; test: Growth inhibition of human SN12C cells; type: functional
[20] = test system: TK-10; test: Growth inhibition of human TK10 cells; type: functional
[21] = test system: UO-31; test: Growth inhibition of human UO31 cells; type: functional
[22] = test system: HeLa; test: Inhibition of bipolar spindle formation in human HeLa cells at 1 uM; type: functional, cell-based
In short: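 HeLa cells were grown in MEM with Earle's BSS, 10% FBS, sodium bicarbonate and pyruvate at 37°C in 5% CO2. They were exposed to compound in DMSO for 4 h, with 0.1% DMSO as carrier control. Cells were fixed in −20°C methanol and immunostained for tubulin, with DNA counterstained. Bipolar spindle formation was scored in 100 mitotic cells per condition.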

[23] = test system: HeLa; test: Effect on interphase microtubule organization in human HeLa cells at 1 uM; type: functional, cell-based
In short: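 HeLa cells were grown in MEM/Earle's BSS with 10% FBS at 37 °C and 5% CO2, then treated 4 h with 1 μM compound or 0.1% DMSO carrier. Cells were fixed in 100% MeOH at −20 °C and blocked in PBS-5% BSA. They were stained overnight at 4 °C with mouse anti-tubulin and for DNA, then imaged by epifluorescence with structured illumination.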

[24] = molecular target: Kinesin-like protein KIF2C (Homo sapiens) (UniProt Q99661); test: Inhibition of MACK
Sequence of Kinesin-like protein KIF2C (Homo sapiens) (Q99661 whole entry, the tested form may be a part): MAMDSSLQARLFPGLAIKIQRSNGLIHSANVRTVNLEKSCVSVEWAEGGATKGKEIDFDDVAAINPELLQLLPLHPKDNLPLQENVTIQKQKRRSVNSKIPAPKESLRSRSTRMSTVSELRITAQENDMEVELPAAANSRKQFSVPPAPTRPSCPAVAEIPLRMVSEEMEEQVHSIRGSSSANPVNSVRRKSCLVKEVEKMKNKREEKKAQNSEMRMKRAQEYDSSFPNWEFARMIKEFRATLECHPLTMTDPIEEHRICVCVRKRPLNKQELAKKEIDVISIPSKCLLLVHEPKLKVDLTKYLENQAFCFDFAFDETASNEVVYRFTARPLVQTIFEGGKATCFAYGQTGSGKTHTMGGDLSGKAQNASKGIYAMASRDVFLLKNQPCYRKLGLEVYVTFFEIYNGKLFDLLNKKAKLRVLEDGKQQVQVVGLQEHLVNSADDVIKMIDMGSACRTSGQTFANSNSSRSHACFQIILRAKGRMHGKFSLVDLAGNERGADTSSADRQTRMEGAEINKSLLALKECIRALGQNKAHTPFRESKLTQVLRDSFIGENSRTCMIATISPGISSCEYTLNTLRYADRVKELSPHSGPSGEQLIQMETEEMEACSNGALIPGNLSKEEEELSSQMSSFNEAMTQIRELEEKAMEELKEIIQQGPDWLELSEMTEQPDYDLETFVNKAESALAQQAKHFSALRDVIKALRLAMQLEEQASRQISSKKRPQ
In short: (§1)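 Microtubule-activated ATPase end-point assay with kinesin motor domain at 0.08 μg/μl final. Reactions were started with 2 mM ATP, run 5 min at room temperature, and stopped with CytoPhos. After 10 min more, absorbance was read at 650 nm. Compounds were tested at 0.25–10 μM against a 0.1% DMSO control, in triplicate. IC50 came from four-parameter non-linear regression.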

[25] = molecular target: Centromere-associated protein E (Homo sapiens) (UniProt Q02224); test: Inhibition of CENP-E; in short: as §1
Sequence of Centromere-associated protein E (Homo sapiens) (Q02224 whole entry): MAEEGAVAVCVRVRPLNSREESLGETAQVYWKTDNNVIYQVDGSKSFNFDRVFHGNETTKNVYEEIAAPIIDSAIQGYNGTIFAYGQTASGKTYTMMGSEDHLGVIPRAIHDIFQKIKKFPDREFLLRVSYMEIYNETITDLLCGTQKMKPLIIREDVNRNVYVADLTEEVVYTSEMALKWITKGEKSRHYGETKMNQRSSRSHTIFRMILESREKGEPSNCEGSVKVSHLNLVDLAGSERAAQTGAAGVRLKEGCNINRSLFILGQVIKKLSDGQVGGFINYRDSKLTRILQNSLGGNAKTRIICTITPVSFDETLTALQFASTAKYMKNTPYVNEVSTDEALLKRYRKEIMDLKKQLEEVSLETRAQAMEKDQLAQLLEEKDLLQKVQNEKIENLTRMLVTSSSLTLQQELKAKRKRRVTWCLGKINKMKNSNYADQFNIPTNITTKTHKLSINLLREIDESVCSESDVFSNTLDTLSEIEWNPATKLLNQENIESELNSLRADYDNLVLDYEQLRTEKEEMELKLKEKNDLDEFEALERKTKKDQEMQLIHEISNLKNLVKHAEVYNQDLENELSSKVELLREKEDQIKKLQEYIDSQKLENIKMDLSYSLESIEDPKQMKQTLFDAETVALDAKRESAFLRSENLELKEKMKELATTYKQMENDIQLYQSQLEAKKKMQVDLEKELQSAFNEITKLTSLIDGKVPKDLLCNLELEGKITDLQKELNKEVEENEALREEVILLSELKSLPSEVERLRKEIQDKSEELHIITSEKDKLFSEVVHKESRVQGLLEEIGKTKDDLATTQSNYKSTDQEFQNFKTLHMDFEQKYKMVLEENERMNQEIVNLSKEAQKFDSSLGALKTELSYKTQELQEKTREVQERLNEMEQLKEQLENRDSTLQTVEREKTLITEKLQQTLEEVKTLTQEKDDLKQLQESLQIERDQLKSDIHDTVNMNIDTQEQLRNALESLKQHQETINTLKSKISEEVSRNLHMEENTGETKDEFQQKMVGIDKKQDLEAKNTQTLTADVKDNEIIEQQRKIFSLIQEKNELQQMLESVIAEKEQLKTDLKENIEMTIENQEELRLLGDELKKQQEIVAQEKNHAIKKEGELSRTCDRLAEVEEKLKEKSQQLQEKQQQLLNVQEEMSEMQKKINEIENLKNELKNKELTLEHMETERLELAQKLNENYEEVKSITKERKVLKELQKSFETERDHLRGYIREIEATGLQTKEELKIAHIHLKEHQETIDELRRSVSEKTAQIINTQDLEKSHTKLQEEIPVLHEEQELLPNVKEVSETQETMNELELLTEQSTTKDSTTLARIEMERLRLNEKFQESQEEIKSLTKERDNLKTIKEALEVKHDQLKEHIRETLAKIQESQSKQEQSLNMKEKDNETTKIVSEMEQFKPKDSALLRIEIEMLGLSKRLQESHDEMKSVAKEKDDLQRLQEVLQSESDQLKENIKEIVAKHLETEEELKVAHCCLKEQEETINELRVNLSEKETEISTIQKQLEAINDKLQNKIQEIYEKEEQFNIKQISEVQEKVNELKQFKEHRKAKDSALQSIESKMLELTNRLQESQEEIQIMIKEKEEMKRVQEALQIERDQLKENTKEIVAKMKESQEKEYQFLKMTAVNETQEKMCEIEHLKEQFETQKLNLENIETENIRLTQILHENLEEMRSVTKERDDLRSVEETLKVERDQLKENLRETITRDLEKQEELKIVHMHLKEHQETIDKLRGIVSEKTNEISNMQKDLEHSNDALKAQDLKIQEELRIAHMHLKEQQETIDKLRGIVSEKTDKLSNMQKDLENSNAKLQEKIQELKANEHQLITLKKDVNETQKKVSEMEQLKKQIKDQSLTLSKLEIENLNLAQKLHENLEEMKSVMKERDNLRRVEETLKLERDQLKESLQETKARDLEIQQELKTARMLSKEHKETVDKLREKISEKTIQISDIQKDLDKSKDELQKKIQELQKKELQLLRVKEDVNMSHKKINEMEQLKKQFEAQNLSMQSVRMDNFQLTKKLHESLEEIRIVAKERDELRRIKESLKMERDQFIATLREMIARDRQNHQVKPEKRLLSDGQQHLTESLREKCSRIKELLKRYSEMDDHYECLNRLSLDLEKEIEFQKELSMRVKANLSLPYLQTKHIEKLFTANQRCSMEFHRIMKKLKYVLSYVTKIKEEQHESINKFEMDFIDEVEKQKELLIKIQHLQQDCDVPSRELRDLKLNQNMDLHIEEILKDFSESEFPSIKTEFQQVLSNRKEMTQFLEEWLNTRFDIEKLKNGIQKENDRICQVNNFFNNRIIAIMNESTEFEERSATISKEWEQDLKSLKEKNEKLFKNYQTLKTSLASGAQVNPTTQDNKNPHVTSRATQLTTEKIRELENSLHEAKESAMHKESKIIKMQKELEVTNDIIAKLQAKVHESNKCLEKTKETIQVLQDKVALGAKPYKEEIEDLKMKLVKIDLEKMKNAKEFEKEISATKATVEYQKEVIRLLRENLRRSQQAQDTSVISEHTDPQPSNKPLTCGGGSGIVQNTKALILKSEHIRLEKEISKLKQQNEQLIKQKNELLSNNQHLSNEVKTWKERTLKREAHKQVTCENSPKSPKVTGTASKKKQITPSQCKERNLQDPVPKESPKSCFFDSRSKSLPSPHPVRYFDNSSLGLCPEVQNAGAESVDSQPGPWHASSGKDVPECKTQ

[26] = molecular target: Chromosome-associated kinesin KIF4A (Homo sapiens) (UniProt O95239); test: Inhibition of chromokinesin
Sequence of Chromosome-associated kinesin KIF4A (Homo sapiens) (O95239 whole entry): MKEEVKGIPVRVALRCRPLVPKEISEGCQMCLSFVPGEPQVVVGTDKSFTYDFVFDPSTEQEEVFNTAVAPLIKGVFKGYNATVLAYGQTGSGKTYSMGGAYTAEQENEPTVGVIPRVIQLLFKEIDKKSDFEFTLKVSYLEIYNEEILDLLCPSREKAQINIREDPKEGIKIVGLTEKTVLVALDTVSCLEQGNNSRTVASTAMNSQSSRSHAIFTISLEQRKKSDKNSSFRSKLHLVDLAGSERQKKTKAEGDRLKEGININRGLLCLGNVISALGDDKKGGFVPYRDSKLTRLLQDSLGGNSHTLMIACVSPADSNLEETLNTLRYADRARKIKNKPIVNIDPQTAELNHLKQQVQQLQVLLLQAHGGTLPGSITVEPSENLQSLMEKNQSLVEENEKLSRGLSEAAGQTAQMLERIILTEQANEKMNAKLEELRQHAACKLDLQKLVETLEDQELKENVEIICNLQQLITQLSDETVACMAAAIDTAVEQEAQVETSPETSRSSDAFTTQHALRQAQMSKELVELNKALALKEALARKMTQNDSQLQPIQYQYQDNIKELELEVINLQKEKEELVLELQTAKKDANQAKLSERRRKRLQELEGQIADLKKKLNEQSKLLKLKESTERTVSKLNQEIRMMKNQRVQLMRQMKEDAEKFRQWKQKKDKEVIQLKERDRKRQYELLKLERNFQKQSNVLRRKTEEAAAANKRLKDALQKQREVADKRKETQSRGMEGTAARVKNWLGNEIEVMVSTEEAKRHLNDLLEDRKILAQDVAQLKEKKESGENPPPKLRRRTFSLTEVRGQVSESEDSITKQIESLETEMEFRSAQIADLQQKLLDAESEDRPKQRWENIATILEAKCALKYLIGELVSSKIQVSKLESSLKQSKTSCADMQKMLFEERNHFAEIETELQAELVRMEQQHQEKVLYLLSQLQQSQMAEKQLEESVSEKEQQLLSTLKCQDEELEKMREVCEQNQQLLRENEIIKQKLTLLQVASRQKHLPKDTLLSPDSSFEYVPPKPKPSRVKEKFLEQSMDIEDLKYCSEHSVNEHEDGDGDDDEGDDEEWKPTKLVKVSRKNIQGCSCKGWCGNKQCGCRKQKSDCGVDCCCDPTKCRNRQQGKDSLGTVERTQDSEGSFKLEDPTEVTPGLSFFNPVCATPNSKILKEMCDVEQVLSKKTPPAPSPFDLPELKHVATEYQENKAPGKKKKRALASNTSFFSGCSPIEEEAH

[27] = test system: HeLa; test: Induction of KSP depletion in human HeLa cells after 4 hrs by immunofluorescence analysis; type: functional, cell-based
In short: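 HeLa cells were treated 4 h across a concentration series of compound in DMSO, then fixed in 100% MeOH at −20 °C. They were probed overnight at 4 °C with mouse anti-KSP and rabbit anti-EB1 to mark microtubules, with Alexa Fluor secondaries and DNA counterstain. KSP (green channel) images were taken at equivalent exposure times.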

[28] = test system: HeLa; test: Induction of KSP depletion in human HeLa cells after 4 hrs by immunofluorescence analysis relative to STLC; type: functional
In short: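 HeLa cells in MEM/Earle's BSS with 10% FBS at 37°C, 5% CO2 were exposed 4 h to DMSO-dissolved compound over a range of doses. They were then fixed in 100% MeOH at −20°C (≥30 min), rehydrated in PBS, blocked in PBS-5% BSA, and stained overnight at 4°C with mouse anti-KSP plus rabbit anti-EB1 (microtubules). DNA was counterstained. Green channel was imaged at equal exposure.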

[29] = Inhibition of bipolar spindle formation in Strongylocentrotus purpuratus eggs; type: functional, Egg
In short: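 S. purpuratus eggs (gametes released with 0.5M KCl) were fertilized in artificial seawater with 2 mM 3-amino triazole and stripped of envelopes 20 min post-fertilization. They were then cultured with 0.1% DMSO or inhibitor at 100 nM–100 μM, fixed at first mitosis and stained for microtubules and DNA. 100 cells per condition were scored for bipolar spindles to derive EC50.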

[30] = test system: CCRF-CEM; test: Growth inhibition of human CCRF-CEM cells; type: functional
[31] = test system: K562; test: Growth inhibition of human K562 cells; type: functional
[32] = test system: MOLT-4; test: Growth inhibition of human MOLT4 cells; type: functional
[33] = test system: SR; test: Growth inhibition of human SR cells; type: functional
[34] = test system: A549; test: Growth inhibition of human A549 cells; type: functional
[35] = test system: EKVX; test: Growth inhibition of human EKVX cells; type: functional
[36] = test system: HOP-62; test: Growth inhibition of human HOP62 cells; type: functional
[37] = test system: NCI-H226; test: Growth inhibition of human NCI-H226 cells; type: functional
[38] = test system: NCI-H522; test: Growth inhibition of human NCI-H522 cells; type: functional
[39] = test system: COLO 205; test: Growth inhibition of human COLO205 cells; type: functional
[40] = test system: KM12; test: Growth inhibition of human KM12 cells; type: functional
[41] = test system: SF-268; test: Growth inhibition of human SF268 cells; type: functional
[42] = test system: SF-295; test: Growth inhibition of human SF295 cells; type: functional
[43] = test system: U-251; test: Growth inhibition of human U251 cells; type: functional
[44] = test system: Malme-3M; test: Growth inhibition of human MALME-3M cells; type: functional
[45] = test system: SK-MEL-2; test: Growth inhibition of human SK-MEL-2 cells; type: functional
[46] = test system: UACC-257; test: Growth inhibition of human UACC257 cells; type: functional
[47] = test system: OVCAR-3; test: Growth inhibition of human OVCAR3 cells; type: functional
[48] = test system: OVCAR-4; test: Growth inhibition of human OVCAR4 cells; type: functional
[49] = test system: OVCAR-8; test: Growth inhibition of human OVCAR8 cells; type: functional
[50] = test system: SK-OV-3; test: Growth inhibition of human SKOV3 cells; type: functional
[51] = test system: 786-0; test: Growth inhibition of human 786-0 cells; type: functional
[52] = test system: CAKI-1; test: Growth inhibition of human Caki1 cells; type: functional

COc1ccc(C(SC[C@H](N)C(=O)O)(c2ccccc2)c2ccccc2)cc1
inhibition [1]: inactive

COc1ccc(C(SC[C@@H](N)C(=O)O)(c2ccccc2)c2ccccc2)cc1
inhibition [1]: inactive

CCOC(=O)C1=C(C)NC(=S)NC1c1cccc(O)c1 (stereo not drawn) [MONASTROL]
GI50 [2]: 25100 nM | GI50 [3]: 31600 nM | GI50 [4]: 39800 nM | GI50 [5]: 39800 nM | GI50 [6]: 39800 nM | GI50 [7]: 79400 nM | GI50 [8]: 39800 nM | GI50 [9]: 50100 nM | GI50 [10]: 79400 nM | GI50 [11]: 39800 nM | GI50 [12]: 79400 nM | GI50 [13]: 25100 nM | GI50 [14]: 79400 nM | GI50 [15]: 39800 nM | GI50 [16]: 39800 nM | GI50 [17]: 79400 nM | GI50 [18]: 79400 nM | GI50 [19]: 39800 nM | GI50 [20]: 100000 nM | GI50 [21]: 100000 nM

COc1ccc(C(SC[C@H](N)CO)(c2ccccc2)c2ccccc2)cc1
inhibition [22]: Active | Activity [23]: inactive | inhibition [24]: inactive | inhibition [25]: inactive | inhibition [26]: inactive | Activity [27]: Dose-dependent effect | fold change (FC) [28]: 1.63 | inhibition [1]: inactive | EC50 [29]: 28000 nM | GI50 [30]: 100 nM | GI50 [2]: 190 nM | GI50 [31]: 60 nM | GI50 [32]: 280 nM | GI50 [3]: 30 nM | GI50 [33]: 10 nM | GI50 [34]: 330 nM | GI50 [35]: 510 nM | GI50 [36]: 510 nM | GI50 [37]: 2750 nM | GI50 [4]: 110 nM | GI50 [38]: 220 nM | GI50 [39]: 80 nM | GI50 [5]: 50 nM | GI50 [6]: 210 nM | GI50 [7]: 340 nM | GI50 [40]: 220 nM | GI50 [8]: 70 nM | GI50 [41]: 110 nM | GI50 [42]: 280 nM | GI50 [9]: 260 nM | GI50 [10]: 250 nM | GI50 [43]: 190 nM | GI50 [12]: 490 nM | GI50 [44]: 360 nM | GI50 [13]: 20 nM | GI50 [45]: 240 nM | GI50 [14]: 620 nM | GI50 [15]: 60 nM | GI50 [46]: 540 nM | GI50 [16]: 250 nM | GI50 [47]: 200 nM | GI50 [48]: 1620 nM | GI50 [17]: 390 nM | GI50 [49]: 420 nM | GI50 [50]: 80 nM | GI50 [51]: 440 nM | GI50 [18]: 490 nM | GI50 [52]: 450 nM | GI50 [19]: 320 nM | GI50 [20]: 460 nM | GI50 [21]: 1100 nM
